The record followed here is PubChem BioAssay AID493091 (Sanford-Burnham Center for Chemical Genomics, 2011).

Hit rate of the full screen: of about 340,000 compounds, about 3,000 (0.88%) were called active.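 How the source made its calls: active means inhibition above about 50% at 20 µM (limit read from the data); inactive means the rest.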 Only a selection was taken, and actives are over-represented in it overall.

Carboxy-terminal domain RNA polymerase II polypeptide A small phosphatase 1 (Homo sapiens), sequence (Q9GZU7 76-261 limits assumed): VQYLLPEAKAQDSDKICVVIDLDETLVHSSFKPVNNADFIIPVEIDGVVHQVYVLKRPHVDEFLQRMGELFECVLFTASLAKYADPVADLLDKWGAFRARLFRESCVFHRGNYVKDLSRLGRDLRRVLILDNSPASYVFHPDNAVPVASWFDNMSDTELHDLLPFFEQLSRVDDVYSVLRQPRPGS

The test addresses Carboxy-terminal domain RNA polymerase II polypeptide A small phosphatase 1 (Homo sapiens) (UniProt Q9GZU7). In words: inhibition of human SCP1 dephosphorylation activity – biochemical, colorimetric, uHTS, primary screen (AID 493091).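 Further: plate controls were DMSO wells with enzyme for no effect and wells lacking enzyme for full effect.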 The conditions noted are these: Recombinant Scp1, phosphopeptide, malachite green phosphate absorbance; at 20 µM; active compounds read high. In outline: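 assay system = SCP-1 phosphatase catalytic domain, residues 76-261 | buffer or medium = 50 mM Tris acetate pH 5.5, 0.005% Tween-20, 10 mM MgCl2 | incubation = enzyme reaction 45 min at room temperature, colour 5 min, stabilisation 30 min | signal = Phosphate-binding colour reagent, absorbance read at 630 nm | measure = % inhibition at 20 µM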
For the molecule `COc1ccc(NS(=O)(=O)c2ccc(N3CCN(CCO)CC3)c([N+](=O)[O-])c2)cc1`, the inhibition (usually the relative decrease from the control value, in per cent) is -2.43% (inactive).

Turning to `Cc1nnc2n1N=C(c1ccc3c(c1)NC(=O)CO3)CS2`, the inhibition is -2.49% (inactive).

As to `O=S(=O)(Nc1ccccc1Cl)c1cccc2nsnc12`, the inhibition is 67% (active).

Regarding `O=C(CSc1nc2ccccc2c(=O)[nH]1)Nc1nc(-c2ccc(Br)cc2)cs1`, the inhibition is 3.75% (inactive).

Consider `CC(C)c1ccc(NC(=S)NNc2ccc(Cl)c(C(=O)O)c2)cc1`, for which the inhibition is 54.9% (active).

With `COc1ccc(CNS(=O)(=O)c2cc(-c3cc(C)no3)ccc2C(C)C)cc1`, the inhibition was -11% (inactive).

Take `Cc1ccc(S(=O)(=O)NCCC(=O)NNC(=O)C2COc3ccccc3O2)cc1` (stereo unspecified): the inhibition is -1.94% (inactive).

For the molecule `O=C(NNS(=O)(=O)c1ccc([N+](=O)[O-])cc1)C1CCCCC1`, the inhibition is -6.14% (inactive).

Regarding `CC1CN(S(=O)(=O)c2ccccc2)C(C)CN1S(=O)(=O)c1ccccc1` (stereo unspecified), the inhibition is 15.5% (inactive).

For the molecule `CCCCCC(=O)Nc1ccc(S(=O)(=O)Nc2ccc(Cl)nn2)cc1`, the inhibition was 4.6% (inactive).

Take `COc1cccc2sc(N(CCCN(C)C)C(=O)C(c3ccccc3)c3ccccc3)nc12`: the inhibition was 59.4% (active).

Regarding `CC1C(=O)NC(=O)C1c1ccccc1` (stereo unspecified), the inhibition is -3.27% (inactive).

With `NC(=O)CCN1CCN(S(=O)(=O)/C=C/c2ccccc2)CC1`, the inhibition is 5.89% (inactive).

`CSc1ccccc1NC(=O)C(C)N1C(=O)c2ccccc2S1(=O)=O` (stereo unspecified): the inhibition was 39.4% (inactive).

Turning to `CNS(=O)(=O)c1cccc(C(=O)OCC(=O)N2c3ccccc3NC(=O)C2(C)C)c1`, the inhibition is 51% (active).

`NC(=O)NC(=O)CSc1nc2cc([N+](=O)[O-])ccc2n1-c1cccc(C(F)(F)F)c1`: the inhibition was 62.8% (active).

Regarding `O=C(NCCCc1ccccc1)C1CCC(CNc2c(N3CCCCC3)c(=O)c2=O)CC1` (stereo unspecified), the inhibition is -5.39% (inactive).

For the molecule `Cc1c(Cl)cnc(NC(=O)COC(=O)c2ccc(S(=O)(=O)NCc3ccco3)cc2)c1Cl`, the inhibition was 61.6% (active).

Turning to `O=C(Cc1ccc(Br)cc1)NCCc1ccccc1`, the inhibition is -9.76% (inactive).

Take `CCCc1nc(-c2cc3cc(C)ccc3[nH]c2=O)no1`: the inhibition is 65.2% (active).

For `CC1CC(C)CN(S(=O)(=O)c2cccc3nonc23)C1` (stereo unspecified), the inhibition was -1.81% (inactive).

Turning to `COc1ccc(S(=O)(=O)NCCc2cc3ccc(C)c(C)c3[nH]c2=O)cc1`, the inhibition is -6.43% (inactive).

As to `N=C1C(=O)OCC1c1ccccc1NC(=O)CN1CCCCC1` (stereo unspecified), the inhibition was -9.11% (inactive).

As to `CCc1ccc(NC(=O)CS(=O)CC(=O)N2CCN(c3ccccc3F)CC2)cc1` (stereo unspecified), the inhibition was -3.07% (inactive).

Turning to `Cc1ccc(S(=O)(=O)Nc2nc(N)n(-c3ccccc3)n2)cc1`, the inhibition is -3.38% (inactive).

With `Cc1ccc(/C=C/C(=O)Nc2cc(S(=O)(=O)N3CCCCCC3)ccc2OCC(F)(F)F)o1`, the inhibition was -9.11% (inactive).

Turning to `COc1ccc(N2C(=O)C(CC(=O)Nc3ccc(F)cc3)N(CCc3cccs3)C2=O)cc1` (stereo unspecified), the inhibition is 0.58% (inactive).

Turning to `O=C(O)c1cccc(NC(=O)c2cc(-c3cccc(Cl)c3)nc3ccccc23)c1`, the inhibition is 5.17% (inactive).

On to `COc1cc(/C=C/C2=CC(C)(C)NC(=S)N2)cc(OC)c1OC`, for which the inhibition was 83.9% (active).

On to `O=c1ccc2c(-c3ccccc3S(=O)(=O)O)c3ccc(O)c(O)c3oc-2c1O`, for which the inhibition is 64.1% (active).

Regarding `NS(=O)(=O)c1cccc(NC(=O)COC(=O)/C=C/c2ccco2)c1`, the inhibition was 26.2% (inactive).

Take `CCC(C)NC(=O)/C=C/c1ccc(S(=O)(=O)NCc2ccco2)cc1` (stereo unspecified): the inhibition was 6.25% (inactive).

Regarding `CC(C)(C)c1cc(P(=O)(c2ccccc2)c2ccccc2)ccc1O`, the inhibition is 4.5% (inactive).

Consider `O=[N+]([O-])c1ccc(N2CCOCC2)cc1`, for which the inhibition is -2.71% (inactive).

Take `CCOC(=O)C1CCCN(C(=O)c2ccc(CS(=O)(=O)c3ccc(Br)cc3)o2)C1` (stereo unspecified): the inhibition was 5.99% (inactive).

`Cc1nn2c(NCCN(C)C)c3c(nc2c1-c1ccccc1)CCC3`: the inhibition is -10.7% (inactive).

In the case of `CC(C)(C)OC(=O)C1=C(CO)CS[C@@H]2[C@H](NC(=O)Cc3ccccc3)C(=O)N12`, the inhibition was 1.29% (inactive).

Regarding `CCOC(=O)C1CCN(C(=O)C2CCCN(S(=O)(=O)c3ccc(OC)c(Cl)c3)C2)CC1` (stereo unspecified), the inhibition is -4.52% (inactive).

As to `CCOC(=O)c1c(NC(=O)CNC2CCCc3ccccc32)sc(C(N)=O)c1C` (stereo unspecified), the inhibition was -9.44% (inactive).

`CCN(CC)C(=O)CS(=O)CC(=O)Nc1cc(OCCOC)c(Cl)cc1Cl` (stereo unspecified): the inhibition is 1.24% (inactive).

Regarding `CCN(CC)S(=O)(=O)c1cccc(-c2n[nH]c(=S)n2/N=C/c2ccc(C(=O)OC)cc2)c1`, the inhibition was -7.1% (inactive).

In the case of `CCCC(C(=O)N1CCOCC1)N1C(=O)C2C3C=CC(C3)C2C1=O` (stereo unspecified), the inhibition was 1.46% (inactive).

Take `O=C(COC(=O)/C=C/c1ccc(Br)o1)Nc1cccc(S(=O)(=O)N2CCOCC2)c1`: the inhibition was 56% (active).

On to `Cc1cc(=O)oc2c1c(C)nn2-c1ccc(Cl)cc1`, for which the inhibition is -6.94% (inactive).

Take `Cc1ccc(CCCOC(=O)C[N+]2(C)CCCCC2)cc1`: the inhibition was 4.77% (inactive).

On to `O=C(c1cc(S(=O)(=O)N2CCOCC2)ccc1Cl)N1CCOCC1`, for which the inhibition is -9.49% (inactive).

Turning to `CN(C(=O)COC(=O)Cc1ccccc1[N+](=O)[O-])C1CCS(=O)(=O)C1` (stereo unspecified), the inhibition is 1.98% (inactive).

For the molecule `CC(=O)Nc1ccc(NC(=O)CSc2nnc(C3CC3)n2-c2ccccc2)cc1`, the inhibition is 3.64% (inactive).

Consider `CCOc1ccc(OCC)c(NC(=O)CN(C)S(=O)(=O)c2cccc3nsnc23)c1`, for which the inhibition is -5.95% (inactive).

For `N/C(=N\OC(=O)c1ccc2c(c1)OCO2)c1ccc(Br)cc1`, the inhibition is -3.74% (inactive).

As for `COc1cccc2sc(N(CCCN(C)C)C(=O)CCS(=O)(=O)c3ccccc3)nc12`, the inhibition was 8.55% (inactive).

On to `O=C(CCc1n[nH]c(=O)[nH]c1=O)N/N=C/c1ccc(Br)o1`, for which the inhibition is 2.94% (inactive).

In the case of `Nn1c(SCC(=O)Nc2nccs2)nnc1-c1ccco1`, the inhibition was 1.62% (inactive).

Turning to `COc1ccc2[nH]c3c(C)c4cc[n+](C)cc4c(C)c3c2c1`, the inhibition is 64.5% (active).

Turning to `COC(=O)c1ccccc1NC(=O)CN(Cc1ccc(Cl)cc1)S(C)(=O)=O`, the inhibition was -4.27% (inactive).

With `CCS(=O)(=O)N1CCCC(C(=O)NCCCN(C)Cc2ccccc2)C1` (stereo unspecified), the inhibition is -3.41% (inactive).

For `COc1ccc(CCNC(=O)COC(=O)c2cnc(Cl)c(Cl)c2)cc1`, the inhibition was -7.74% (inactive).

For the molecule `CC1=NN(C(=O)CCc2ccccc2O)C(O)(C(F)(F)F)C1` (stereo unspecified), the inhibition is 63% (active).

Take `Cc1cc(C)cc(C(=O)NC2C(=O)N3C(C(=O)O)=C(CSc4nnc(C)s4)CSC23)c1` (stereo unspecified): the inhibition is 4.73% (inactive).

Take `CC(C)(C)c1cc2cccnc2n1Cc1cccc(F)c1`: the inhibition was -1.78% (inactive).

Take `CCCn1nc(C(=O)NNC(=O)CCOc2ccccc2OCC)c2ccccc2c1=O`: the inhibition is -1.1% (inactive).
